The record followed here is ChEMBL document CHEMBL4330152, “α-Carbonic anhydrases are strongly activated by spinaceamine derivatives” (Bioorg Med Chem, 2019).

For assay [1], the target named is Carbonic anhydrase 4 (Homo sapiens) (UniProt P22748). The experiment in a line: Activation of human CA-4 incubated for 15 mins prior to testing by stopped flow CO2 hydrase assay. In a few lines: (§1)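 Stopped-flow CO2 hydration at 25 °C, 10 mM Hepes pH 7.5 with 0.1 M NaClO4, phenol red 0.2 mM read at 557 nm over 10 s. CO2 1.7–17 mM. Activators (0.1 mM stocks in water) diluted in buffer down to 1 nM and preincubated 15 min with enzyme. Initial rates from ≥6 traces of first 5–10% of reaction, uncatalysed rate subtracted. Activation constants from competitive steady-state equation.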
Carbonic anhydrase 4 (Homo sapiens), sequence (P22748 whole entry): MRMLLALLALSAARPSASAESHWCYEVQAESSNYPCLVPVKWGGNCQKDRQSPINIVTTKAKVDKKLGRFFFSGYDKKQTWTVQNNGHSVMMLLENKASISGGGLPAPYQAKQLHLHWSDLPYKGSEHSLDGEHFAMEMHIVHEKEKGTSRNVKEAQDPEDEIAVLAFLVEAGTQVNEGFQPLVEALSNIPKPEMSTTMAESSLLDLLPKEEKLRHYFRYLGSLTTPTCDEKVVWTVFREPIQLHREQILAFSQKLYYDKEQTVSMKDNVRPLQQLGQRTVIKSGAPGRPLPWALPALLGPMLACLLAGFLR

Assay [2] concerns the target Carbonic anhydrase 1 (Homo sapiens) (UniProt P00915). Nature of the assay: Activation of human CA-1 incubated for 15 mins prior to testing by stopped flow CO2 hydrase assay. In a few lines: as §1
The target in assay [3] is Carbonic anhydrase 7 (Homo sapiens) (UniProt P43166). Nature of the assay: Activation of human CA-7 incubated for 15 mins prior to testing by stopped flow CO2 hydrase assay.
Assay [4] concerns the target Carbonic anhydrase 2 (Homo sapiens) (UniProt P00918). Nature of the assay: Activation of human CA-2 incubated for 15 mins prior to testing by stopped flow CO2 hydrase assay. In a few lines:
as §1

Carbonic anhydrase 1 (Homo sapiens), sequence (P00915 2-261 limits assumed): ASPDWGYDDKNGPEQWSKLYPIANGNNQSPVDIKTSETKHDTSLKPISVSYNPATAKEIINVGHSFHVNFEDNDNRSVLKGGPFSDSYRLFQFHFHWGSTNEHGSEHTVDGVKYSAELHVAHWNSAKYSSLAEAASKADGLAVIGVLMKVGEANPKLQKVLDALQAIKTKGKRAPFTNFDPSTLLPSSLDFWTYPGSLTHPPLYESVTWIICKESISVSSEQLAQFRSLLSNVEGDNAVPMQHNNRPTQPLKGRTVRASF

For the compound `N#Cc1ccc(C2NCCc3nc[nH]c32)cc1` (stereo not drawn), the KA was determined as 5.8 µM in assay [1], 4.89 µM in assay [2], 4.26 µM in assay [3] and 7.25 µM in assay [4].

With `COc1ccc(C2NCCc3[nH]cnc32)cc1` (stereo not drawn), the KA was determined as 6.37 µM in assay [1], 6.01 µM in assay [2], 0.73 µM in assay [3] and 7.31 µM in assay [4].

As to `CN(C)c1ccc(C2NCCc3nc[nH]c32)cc1` (stereo not drawn), the KA in assay [1] was found to be 3.14 µM; in assay [2] it was 3.45 µM; in assay [3] it was 0.59 µM; in assay [4], 7.44 µM.

As to `COc1ccc(C2NCCc3nc[nH]c32)cc1OC` (stereo not drawn), the KA in assay [1] worked out at 6.17 µM; in assay [2] it was 3.76 µM; in assay [3], 0.26 µM; in assay [4], 0.71 µM.

Take `c1coc(C2NCCc3nc[nH]c32)c1` (stereo not drawn): the KA in assay [1] was 2.4 µM; in assay [2], 21.5 µM; in assay [3], 0.095 µM; in assay [4] it was 5.12 µM.

With `Cc1ccc(Br)cc1C1NCCc2nc[nH]c21` (stereo not drawn), the KA in assay [1] stood at 4.42 µM; in assay [2], 12.7 µM; in assay [3] it was 0.38 µM; in assay [4], 15.5 µM.

`c1ccc(C2NCCc3[nH]cnc32)cc1` (stereo not drawn): the KA came out at 63.8 µM in assay [1], 8.12 µM in assay [2], 2.69 µM in assay [3] and 16.3 µM in assay [4].

Take `Oc1ccccc1C1NCCc2nc[nH]c21` (stereo not drawn): the KA in assay [1] is 3.59 µM; in assay [2], 2.52 µM; in assay [3], 0.11 µM; in assay [4], 1.62 µM.

In the case of `Oc1ccc(Br)cc1C1NCCc2nc[nH]c21` (stereo not drawn), the KA in assay [1] worked out at 10.9 µM; in assay [2], 4.9 µM; in assay [3] it was 0.12 µM; in assay [4], 1.03 µM.

For the compound `COc1cc(C2NCCc3nc[nH]c32)cc(OC)c1OC` (stereo not drawn), the KA in assay [1] came to 2.84 µM; in assay [2], 9.28 µM; in assay [3], 0.093 µM; in assay [4] it was 3.26 µM.

On to `Clc1ccc(C2NCCc3[nH]cnc32)cc1` (stereo not drawn), for which the KA in assay [1] was 50.1 µM; in assay [2], 17.6 µM; in assay [3], 0.84 µM; in assay [4] it was 8.49 µM.

Take `Cc1ccc(C2NCCc3nc[nH]c32)cc1` (stereo not drawn): the KA was determined as 7.06 µM in assay [1], 6.27 µM in assay [2], 1.03 µM in assay [3] and 17.2 µM in assay [4].

In the case of `Fc1cc(F)c(F)c(C2NCCc3nc[nH]c32)c1F` (stereo not drawn), the KA came to 0.52 µM in assay [1], 9.92 µM in assay [2], 0.11 µM in assay [3] and 0.6 µM in assay [4].

As to `Brc1ccccc1C1NCCc2nc[nH]c21` (stereo not drawn), the KA in assay [1] turned out to be 4.05 µM; in assay [2], 4.3 µM; in assay [3] it was 0.082 µM; in assay [4] it was 2.8 µM.

`NCCc1c[nH]cn1`: the KA was 4.03 µM in assay [1] and 37.6 µM in assay [3].
